High-throughput results from PubChem.
Rows were chosen to be rich in hits. Some 1.9% of all compounds tested hit in one or more screens of this group.
Runt-SMMHC FRET = inhibitors of RUNX1 Runt–CBFb-SMMHC binding, primary screen, biochemical, FRET, Cerulean-Runt, Venus-CBFb-SMMHC, uHTS; Cerulean-Runt/Venus-CBFb-SMMHC FRET ratio 530/480, 1 h; inhibition, % at 20 µM; 220,000 tested, 0.74% active; AID 1434, 2008;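 active = mean inhibition across duplicate retests at 20 µM reaching about 50%, limit read from the data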;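 also: inhibitors lower the FRET ratio by blocking Runt binding to CBFb-SMMHC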
RanGTP-Impb inh = inhibitors of RanGTP-importin-beta interaction, primary screen, biochemical, FRET, CFP-Ran, YFP-importin-beta, homogeneous. inhibition, % (no concentration beside the values). Ran GTPase (GTP-bound) - importin-beta complex. 300,000 tested, 1.1% active. cell-free CFP-Ran/YFP-importin-beta FRET ratio;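 active = more than half of the replicate wells show a fall in the fluorescence ratio signal beyond about 16%, limit read from the data, passing the limit was not always enough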
Runt-CBFb FRET = inhibitors of RUNX1 Runt–CBFb binding, primary screen, biochemical, FRET, Cerulean-Runt, Venus-CBFb, uHTS. inhibition, % at 20 µM. Runt-related transcription factor 1 (Homo sapiens) + Core-binding factor subunit beta …. 220,000 tested, 0.46% active. Cerulean-Runt/Venus-CBFb FRET ratio 530/480, 1 h;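 active = inhibition over about 50% at 20 µM in the single-dose screen, limit read from the data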
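Measured by: fluorescence energy transfer, 422 nm excitation, 530/480 nm emission; test system: Cerulean-tagged RUNX1 Runt domain (FRET donor) fusion protein; buffer or medium: Tris pH 7.5 buffer with BSA; compound: one dose, 20 µM compound, 1% DMSO; times: two 1 h room-temperature incubations shielded from light; benchmarks: unlabeled CBFb 5 µM, positive control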
Hck Nef HTS = inhibitors of Nef-activated human Hck kinase, primary screen, biochemical, Z-Lyte FRET, 384-well, Hck-YEEI; Recombinant Hck-YEEI plus Nef, Z-Lyte FRET kinase assay; inhibition, % at 20 µM; 220,000 tested, 0.68% active;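 active = Hck-Nef kinase inhibition above about 50%, limit read from the data; inactive = inhibition below that limit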
Target sequence (P08631 whole entry, looked up): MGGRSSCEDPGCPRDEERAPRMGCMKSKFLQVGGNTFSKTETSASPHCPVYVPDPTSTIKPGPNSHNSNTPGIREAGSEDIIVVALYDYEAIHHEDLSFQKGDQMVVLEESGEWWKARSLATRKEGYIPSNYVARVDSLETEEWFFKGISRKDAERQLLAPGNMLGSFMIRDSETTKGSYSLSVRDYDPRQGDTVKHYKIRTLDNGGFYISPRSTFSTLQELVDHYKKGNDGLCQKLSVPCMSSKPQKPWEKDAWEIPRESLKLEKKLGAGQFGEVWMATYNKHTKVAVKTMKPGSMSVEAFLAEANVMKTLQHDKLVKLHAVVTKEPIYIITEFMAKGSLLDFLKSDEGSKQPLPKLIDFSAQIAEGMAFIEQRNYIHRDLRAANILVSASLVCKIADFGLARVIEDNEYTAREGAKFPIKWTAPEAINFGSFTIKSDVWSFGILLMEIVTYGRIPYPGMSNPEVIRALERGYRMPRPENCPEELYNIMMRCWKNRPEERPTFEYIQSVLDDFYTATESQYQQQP
Tb hexokinase = Trypanosoma brucei hexokinase 1 inhibitors, primary screen, biochemical, G6PDH-coupled NADH absorbance, MLSCN library. hexokinase 1 [Trypanosoma brucei]. recombinant TbHK1, G6PDH-coupled NADH A340. inhibition, % at 10 µM. 220,000 tested, 0.11% active;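 active = inhibition of 50% or more in the single-dose primary screen; inactive = inhibition below 50%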
YIC FRET counter = YIC intramolecular FRET probe signal interference, dose response, counter-screen for RanGTP-importin-beta inhibitor project, biochemical, fluorescence FRET; IC50, µM; 1,000 tested, 40% active; shares compounds with RanGTP-Impb inh; Purified YIC probe, intramolecular FRET ratio YFP/CFP;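 active = fitted half-maximal inhibitory concentration no more than tenfold above the top dose tested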
Hits are given with their value.

For Cc1cc(C)c[n+](-c2nc3ccccc3nc2[N-]S(=O)(=O)c2ccc(Br)s2)c1 the results were Runt-SMMHC FRET 78, RanGTP-Impb inh 30, Runt-CBFb FRET inactive, Hck Nef HTS inactive, Tb hexokinase inactive and YIC FRET counter 7.9.
`CN(Cc1ccccc1)C1=CC(=[N+]2CCCCC2)CC(C)(C)C1` gave Runt-SMMHC FRET inactive, RanGTP-Impb inh inactive, Runt-CBFb FRET inactive, Hck Nef HTS inactive and Tb hexokinase inactive.
CCCCSc1cc(C)nc(N)n1 was read as Runt-SMMHC FRET inactive, RanGTP-Impb inh inactive, Runt-CBFb FRET inactive, Hck Nef HTS inactive and Tb hexokinase inactive.
Screening COC(=O)C1=CN(c2cc(C)cc(C)c2)C=C(C(=O)OC)C1c1cccc(F)c1 returned RanGTP-Impb inh inactive.
CCN(CC)c1ccc(C(=O)O)cc1 was read as Runt-SMMHC FRET inactive, RanGTP-Impb inh inactive, Runt-CBFb FRET inactive, Hck Nef HTS inactive and Tb hexokinase inactive.
Screening COC(=O)N(C)C[C@H]1OCc2cn(nn2)CCCC(=O)N([C@@H](C)CO)C[C@H]1C returned YIC FRET counter inactive.
`Cc1onc(-c2c(F)cccc2Cl)c1C(=O)N(C)C1CCCCC1` gave RanGTP-Impb inh inactive.
`O=C(CSc1nnc(-c2ccc(F)cc2)o1)Nc1ccc(S(=O)(=O)N2CCCC2)cc1` gave Runt-SMMHC FRET inactive, RanGTP-Impb inh 17, Runt-CBFb FRET inactive, Hck Nef HTS inactive, Tb hexokinase inactive and YIC FRET counter inactive.
`CCCCn1c(-c2ccc(OC)cc2)nc2c(=O)n(C)c(=O)[nH]c21` gave RanGTP-Impb inh inactive.
Screening CCOC(=O)c1ccc(CNC(=O)CSc2nnc(-c3ccncc3)o2)cc1 returned Runt-SMMHC FRET inactive, RanGTP-Impb inh 26, Runt-CBFb FRET inactive, Hck Nef HTS inactive, Tb hexokinase inactive and YIC FRET counter inactive.
`CCN(CC)Cc1c(CC(C)C)oc(C)c1C(=O)O` gave Runt-SMMHC FRET inactive, RanGTP-Impb inh 21, Runt-CBFb FRET inactive, Hck Nef HTS inactive, Tb hexokinase inactive and YIC FRET counter inactive.
CCc1ccc(C2C(C#N)=C(N)SC(N)=C2C#N)cc1 was read as Runt-SMMHC FRET inactive, RanGTP-Impb inh 39, Runt-CBFb FRET inactive, Hck Nef HTS inactive, Tb hexokinase inactive and YIC FRET counter inactive.
For O=c1c2cc(NC(=S)N3CCC(N4CCCCC4)CC3)ccc2nc2n1CCCCC2 the results were Runt-SMMHC FRET inactive, RanGTP-Impb inh 23, Runt-CBFb FRET inactive, Hck Nef HTS inactive, Tb hexokinase inactive and YIC FRET counter inactive.
`CC(C)OC(=O)c1cccc(NC(=O)CSc2nnc(N)s2)c1` gave Runt-SMMHC FRET inactive, RanGTP-Impb inh inactive, Runt-CBFb FRET inactive, Hck Nef HTS inactive and Tb hexokinase inactive.
`O=c1cn[nH]c2ccccc12` gave Runt-SMMHC FRET inactive, RanGTP-Impb inh 21, Runt-CBFb FRET inactive, Hck Nef HTS inactive, Tb hexokinase inactive and YIC FRET counter inactive.
For COc1cccc(-c2coc3c(C)c4oc(=O)c(CC(=O)O)c(C)c4cc23)c1 the results were RanGTP-Impb inh 24 and YIC FRET counter inactive.
`COc1ccc(C(=O)N/N=C/c2c(CO)cnc(C)c2O)cc1` gave Runt-SMMHC FRET 88, RanGTP-Impb inh 22, Runt-CBFb FRET inactive, Hck Nef HTS inactive, Tb hexokinase inactive and YIC FRET counter 1.5.
`CC1C=CCC2C(=O)N(c3ccccc3OC(=O)c3cccs3)C(=O)C12` (centres undefined) gave Runt-SMMHC FRET inactive, RanGTP-Impb inh 22, Runt-CBFb FRET inactive, Hck Nef HTS inactive, Tb hexokinase inactive and YIC FRET counter inactive.
For COc1cccc(C2=NOC(C(=O)Nc3cc(C)on3)C2)c1 (centres undefined) the results were Runt-SMMHC FRET inactive, RanGTP-Impb inh 19, Runt-CBFb FRET inactive, Hck Nef HTS inactive, Tb hexokinase inactive and YIC FRET counter inactive.
CCOC(=O)c1c(NC(=O)CN2CCCc3ccccc32)sc(C(C)=O)c1C was read as Runt-SMMHC FRET inactive, RanGTP-Impb inh 21, Runt-CBFb FRET inactive, Hck Nef HTS inactive, Tb hexokinase inactive and YIC FRET counter inactive.
For CN=c1scc(-c2c[nH]c3ccccc23)n1C the results were Runt-SMMHC FRET inactive, Runt-CBFb FRET inactive, Hck Nef HTS inactive and Tb hexokinase inactive.
`CC1(C)CC(=O)CC(=Nc2ccc3[nH]c(=O)[nH]c3c2)C1` gave Runt-SMMHC FRET inactive, RanGTP-Impb inh 29, Runt-CBFb FRET inactive, Hck Nef HTS inactive, Tb hexokinase inactive and YIC FRET counter inactive.
CN(C)C(CNC(=O)CNC(=O)Cc1cccc2ccccc12)c1ccccc1 (centres undefined) was read as RanGTP-Impb inh inactive.
O=C(Cn1nnc2ccccc21)N/N=C\c1cccs1 was read as Runt-SMMHC FRET inactive, RanGTP-Impb inh 22, Runt-CBFb FRET inactive, Hck Nef HTS inactive, Tb hexokinase inactive and YIC FRET counter inactive.
CC(=O)NCCNC(=O)c1ccc(CSc2nc3ccccc3s2)cc1 was read as RanGTP-Impb inh inactive.
COCCN1C=C(C(=O)OC)C(c2ccc(Cl)cc2)C(C(=O)OC)=C1 was read as Runt-SMMHC FRET 105, RanGTP-Impb inh 41, Runt-CBFb FRET 94, Hck Nef HTS 75, Tb hexokinase inactive and YIC FRET counter 13.
Cc1cc2oc(=O)cc(CN(C)Cc3cccc(F)c3)c2cc1C was read as RanGTP-Impb inh inactive.
`Cc1nn(CC(=O)Nc2nnc(C(C)C)s2)c(=O)c2ccccc12` gave Runt-SMMHC FRET inactive, RanGTP-Impb inh inactive, Runt-CBFb FRET inactive, Hck Nef HTS inactive and Tb hexokinase inactive.
Screening CCOC(=O)N1CC=C2C(C#N)=C(N)C(C#N)(C#N)[C@H](c3ccccc3OCC)[C@H]2C1 returned Runt-SMMHC FRET inactive, RanGTP-Impb inh inactive, Runt-CBFb FRET inactive, Hck Nef HTS inactive and Tb hexokinase inactive.
CCOc1ccc(NS(=O)(=O)c2ccc3c(c2)CCN3C(=O)CCC(=O)O)cc1 was read as Runt-SMMHC FRET inactive, RanGTP-Impb inh 28, Runt-CBFb FRET inactive, Hck Nef HTS inactive, Tb hexokinase inactive and YIC FRET counter inactive.
`CN(CC1CCOCC1)C(=O)CC1C(=O)NCCN1Cc1ccc(F)c(F)c1` (centres undefined) gave RanGTP-Impb inh inactive.
For CCOC(=O)C1CCN(C(=O)COC(=O)c2ccc3[nH]c4c(c3c2)CCCC4)CC1 the results were RanGTP-Impb inh 19 and YIC FRET counter inactive.
Screening CNC(=S)Nc1cc(OC)c(NC(=O)c2ccco2)cc1OC returned Runt-SMMHC FRET inactive, RanGTP-Impb inh inactive, Runt-CBFb FRET inactive, Hck Nef HTS inactive and Tb hexokinase inactive.
